Assays:
MCF7 [1] = test: Cytotoxicity against human MCF7 cells assessed as cell survival at 10 uM after 48 hrs by […]; format: functional; conditions: MCF7, 48 h, read-out: Survival
Outline: (§1)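 MCF-7 human breast tumour cells seeded at 10^4 cells/well and left 24 h to attach. Compounds in DMSO added at 10, 25, 50 or 100 µM, triplicate wells per concentration, 48 h at 37 °C, 5% CO2. Cells fixed and stained 30 min with 0.4% SRB in 1% acetic acid, bound dye recovered in Tris-EDTA, absorbance read. Surviving fraction reported.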

MCF7 [2] = test: Cytotoxicity against human MCF7 cells assessed as cell survival at 25 uM after 48 hrs by […]; format: functional; conditions: MCF7, 48 h, read-out: Survival; outline: as §1
MCF7 [3] = test: Cytotoxicity against human MCF7 cells assessed as cell survival at 50 uM after 48 hrs by […]; format: functional; conditions: MCF7, 48 h, read-out: Survival; outline: as §1
MCF7 [4] = test: Cytotoxicity against human MCF7 cells assessed as cell survival at 100 uM after 48 hrs by SRB assay; conditions: MCF7, 48 h, read-out: Survival
Carbonic anhydrase 9 = Carbonic anhydrase 9 (Homo sapiens, UniProt Q16790); test: Inhibition of human recombinant carbonic anhydrase 9 preincubated for 15 mins by stopped-flow CO2 hydrase assay
MCF7 [5] = test: Cytotoxicity against human MCF7 cells assessed as reduction in cell survival after 48 hrs by MTT assay; conditions: MCF7, 48 h

| SMILES | viability at 10 µM (MCF7 [1]) [%] | viability at 25 µM (MCF7 [2]) [%] | viability at 50 µM (MCF7 [3]) [%] | viability at 100 µM (MCF7 [4]) [%] | Ki (Carbonic anhydrase 9) [µM] | IC50 (MCF7 [5]) [µM] |
| --- | --- | --- | --- | --- | --- | --- |
| COc1cccc2c1C(=O)c1c(O)c3c(c(O)c1C2=O)C[C@@](O)(C(=O)CO)C[C@@H]3O[C@H]1C[C@H](N)[C@H](O)[C@H](C)O1 [DOXORUBICIN] | 31.4 | 30.9 | 25.1 | 26.6 | – | – |
| N=c1c2c(-c3ccc(Br)cc3)cn(-c3ccc(S(N)(=O)=O)cc3)c2ncn1N | 33 | 30.9 | 22.7 | 26.8 | 0.0027 | 7.29 |
| NS(=O)(=O)c1ccc(-n2cc(-c3ccc(Br)cc3)c3c2N=CN2NC(=O)CN=C32)cc1 | 39.3 | 35.8 | 33.7 | 36.2 | – | 8.11 |
| NS(=O)(=O)c1ccc(-n2cc(-c3ccc(Br)cc3)c3c2ncn2nnnc32)cc1 | 34.8 | 29.4 | 25.4 | 21.6 | – | 7.84 |
| CC(=O)N1C(=O)/C(=N\n2cnc3c(c(-c4ccc(Br)cc4)cn3-c3ccc(S(N)(=O)=O)cc3)c2=N)c2ccccc21 | 34.2 | 28.7 | 25.9 | 32.6 | – | 7.56 |
| N#CC1=C(N)N=C2c3c(-c4ccc(Br)cc4)cn(-c4ccc(S(N)(=O)=O)cc4)c3N=CN2N=C1 | 38.2 | 38 | 40.1 | 37.9 | 0.0031 | 8.11 |
| NS(=O)(=O)c1ccc(-n2cc(-c3ccc(Br)cc3)c3c2ncn2nc4c5ccccc5nc-4nc32)cc1 | 34.7 | 33.8 | 31.5 | 38.1 | – | 7.84 |
| C/C(CC(=O)c1ccccc1)=N/n1cnc2c(c(-c3ccc(Br)cc3)cn2-c2ccc(S(N)(=O)=O)cc2)c1=N | 38.1 | 33.3 | 25.1 | 30.1 | 0.0028 | 7.84 |
| NS(=O)(=O)c1ccc(-n2cc(-c3ccc(Br)cc3)c3c2ncn2[nH]c(=O)c(=O)nc32)cc1 | 43.6 | 36.6 | 35 | 35.8 | 0.325 | 8.66 |
| N#Cc1c(-c2ccc(Br)cc2)cn(-c2ccc(S(N)(=O)=O)cc2)c1N | 32.7 | 27.3 | 23.3 | 25.5 | 0.0063 | 7.56 |
| CC1=CC(C)=NN2C=Nc3c(c(-c4ccc(Br)cc4)cn3-c3ccc(S(N)(=O)=O)cc3)C2=N1 | 38 | 28.5 | 33.2 | 37.5 | 0.0496 | 7.84 |
| CCOC(=O)n1c(=O)nc2c3c(-c4ccc(Br)cc4)cn(-c4ccc(S(N)(=O)=O)cc4)c3ncn21 | 36.1 | 31.1 | 23.2 | 21.6 | 0.0026 | 7.56 |
| CCOC(=O)c1nc2c3c(-c4ccc(Br)cc4)cn(-c4ccc(S(N)(=O)=O)cc4)c3ncn2n1 | 30.5 | 28.1 | 27.4 | 30.9 | 0.0027 | 7.29 |
| CCOC(=O)C1=C(N)N=C2c3c(-c4ccc(Br)cc4)cn(-c4ccc(S(N)(=O)=O)cc4)c3N=CN2N=C1 | 37.2 | 37.7 | 35.3 | 39.1 | 0.003 | 7.84 |
| CC(=O)Cc1nc2c3c(-c4ccc(Br)cc4)cn(-c4ccc(S(N)(=O)=O)cc4)c3ncn2n1 | 40 | 39.9 | 36.5 | 35 | 0.0031 | 8.94 |
| CC1=NN2C=Nc3c(c(-c4ccc(Br)cc4)cn3-c3ccc(S(N)(=O)=O)cc3)C2=NC(c2ccccc2)=C1 | 30.3 | 30.6 | 27.7 | 28 | 0.0036 | 7.29 |
| N#Cc1c(N)nn2cnc3c(c(-c4ccc(Br)cc4)cn3-c3ccc(S(N)(=O)=O)cc3)c12 | 34.7 | 29.2 | 21.3 | 22.1 | 0.0024 | 7.56 |
| CCOC(=O)Cc1nc2c3c(-c4ccc(Br)cc4)cn(-c4ccc(S(N)(=O)=O)cc4)c3ncn2n1 | 42.6 | 41 | 34.8 | 33.5 | 0.003 | 8.94 |
| CCO/C=N/c1c(C#N)c(-c2ccc(Br)cc2)cn1-c1ccc(S(N)(=O)=O)cc1 | 34 | 29.4 | 24.6 | 25.6 | 0.0039 | 7.56 |

From ChEMBL document CHEMBL3297685, “Carbonic anhydrase inhibitors: Synthesis, molecular docking, cytotoxic and inhibition of the human carbonic anhydrase isoforms I, II, IX, XII with novel benzenesulfonamides incorporating pyrrole, pyrrolopyrimidine and fused pyrrolopyrimidine moieties” (Bioorg Med Chem, 2014)
